Measured values from ChEMBL document CHEMBL1140132, “Virtual screening, identification, and biochemical characterization of novel inhibitors of the reverse transcriptase of human immunodeficiency virus type-1” (J Med Chem, 2008).
Activity calls are given as the source filed them. No cut-off for these calls is given here.

How the values were obtained:
Escherichia coli = test: Inhibition of DNA dependent DNA polymerase activity of Escherichia coli DNA polymerase 1 Klenow fragment assessed as residual enzyme activity at 50 ug/ml relative to control
[1] = Selectivity index, ratio of inhibition of DNA dependent DNA polymerase activity of Escherichia coli DNA polymerase 1 Klenow fragment to inhibition of DNA dependent DNA polymerase activity of HIV1 BH10 recombinant reverse transcriptase p66/p51
Procedure, shortened: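 Ratio of residual Klenow fragment DNA-dependent DNA polymerase activity to residual HIV-1 RT activity. Both enzymes were assayed side by side under identical conditions: activated herring sperm DNA at 20 µg/mL, all four dNTPs, 37 °C, 1% DMSO, compound at 50 µg/mL.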

[2] = test system: Human immunodeficiency virus 1; test: Antiviral activity against HIV1 infected in human 721.221 B lymphocytes assessed as inhibition of pseudovirus infection; conditions: Human immunodeficiency virus 1, 721.221
[3] = Selectivity index, ratio of CC50 for human 721.221 cells to IC50 for HIV1 pseudovirus infection; assay type: functional
Procedure, shortened: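 CC50 in 721.221 cells from a 72 h XTT viability assay, divided by IC50 against infection by VSV-G-pseudotyped HIV-1 GFP reporter virus. For the infection assay, cells were infected with 5.6 µg/mL Polybrene and 1% DMSO in RPMI, then fixed at 48–72 h and analysed by flow cytometry. IC50 came from a four-parameter logistic fit.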

[4] = test system: Human immunodeficiency virus type 1 reverse transcriptase (Human immunodeficiency virus 1), Q72547 [L100I,K103N]; test: Inhibition of DNA dependent DNA polymerase activity of HIV1 reverse transcriptase L100I/K103N mutant expressed in Escherichia coli DH5alpha
Procedure, shortened: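 DDDP assay on activated herring sperm DNA (20 µg/mL final) with all four dNTPs, at 37 °C with 1% DMSO. Inhibitor in DMSO is premixed into the buffer before RT is added. Read-out is dNTP incorporation. Dose-response is fitted to a four-parameter logistic for IC50. Values are means of three independent experiments.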

[5] = target: T1, Human immunodeficiency virus type 1 reverse transcriptase (Human immunodeficiency virus 1, UniProt Q72547); test: Inhibition of DNA dependent DNA polymerase activity of HIV1 BH10 recombinant reverse transcriptase p66/p51 assessed as residual enzyme activity
Procedure, shortened: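 Recombinant RT DNA-dependent DNA polymerase assay at 37 °C in 1% DMSO, with the inhibitor premixed into buffer before RT was added. Template was activated herring sperm DNA, 20 µg/mL final, with all four dNTPs. Compound present at 50 µg/mL final.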

[6] = target: T1, Human immunodeficiency virus type 1 reverse transcriptase; test: Inhibition of RNA dependent DNA polymerase activity of HIV1 BH10 recombinant reverse transcriptase p66/p51 assessed as residual enzyme activity
Procedure, shortened: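 Recombinant RT RNA-dependent DNA polymerase activity measured as [3H]dTTP incorporation into poly(rA)n·oligo(dT)12-18 at 37 °C in 1% DMSO. Inhibitor was mixed into buffer before RT was added. Compound present at 50 µg/mL final.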

[7] = target: Human immunodeficiency virus type 1 reverse transcriptase (Human immunodeficiency virus 1) (UniProt Q72547); test: Inhibition of HIV1 BH10 recombinant reverse transcriptase p66/p51 RNase H activity assessed as residual enzyme activity
Procedure, shortened: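 FRET RNase H assay: RT at 6 nM with 1 mM DTT, incubated with a fluorescein-RNA/DNA-dabcyl hybrid substrate ± inhibitor for 30 min at 37 °C. Hydrolysis is read as emitted fluorescence, in triplicate. Residual activity is relative to the inhibitor-free control.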

[8] = target: Human immunodeficiency virus type 1 reverse transcriptase (Human immunodeficiency virus 1, UniProt Q72547, Y181C); test: Inhibition of RNA dependent DNA polymerase activity of HIV1 reverse transcriptase Y181C mutant expressed in Escherichia coli BL21
[9] = test system: Human immunodeficiency virus 2; test: Inhibition of RNA dependent DNA polymerase activity of HIV2 recombinant reverse transcriptase at 140 uM
[10] = test system: Human immunodeficiency virus 1; test: Antiviral activity against HIV1 infected in human 293T cells; assay type: functional, organism-based; conditions: Human immunodeficiency virus 1, HEK-293T
[11] = test system: Human immunodeficiency virus 1; test: Antiviral activity against HIV1 infected in human CEM cells; assay type: functional, organism-based; conditions: Human immunodeficiency virus 1, CCRF-CEM
[12] = test system: Human immunodeficiency virus 1; test: Antiviral activity against HIV1 infected in 8186 T cells; assay type: functional, organism-based; conditions: Human immunodeficiency virus 1, T-cell
[13] = test system: Human immunodeficiency virus 2; test: Inhibition of DNA dependent DNA polymerase activity of HIV2 recombinant reverse transcriptase at 140 uM
[14] = test system: Human immunodeficiency virus 1; test: Antiviral activity against HIV1 infected in human 293T cells assessed as inhibition of pseudovirus infection; assay type: functional, organism-based; conditions: Human immunodeficiency virus 1, HEK-293T
[15] = Cytotoxicity against human 721.221 cells after 72 hrs by XTT assay; assay type: cell-based
Procedure, shortened: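 721.221 B lymphocytes incubated 72 h at 37 °C with a range of inhibitor concentrations, each concentration in triplicate. Viability read by XTT absorbance at 450 nm, with 620 nm reference. CC50 is the concentration reducing viability by 50% versus the inhibitor-free control.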

[16] = target: T1, Human immunodeficiency virus type 1 reverse transcriptase; test: Inhibition of RNA dependent DNA polymerase activity of HIV1 BH10 recombinant reverse transcriptase p66/p51 assessed as residual enzyme activity at 616 nM using rA.dT substrate by steady state kinetic assay
[17] = target: T1, Human immunodeficiency virus type 1 reverse transcriptase; test: Inhibition of RNA dependent DNA polymerase activity of HIV1 BH10 recombinant reverse transcriptase p66/p51 assessed as residual enzyme activity at 616 nM using dTTP substrate by steady state kinetic assay
[18] = target: Human immunodeficiency virus type 1 reverse transcriptase (Human immunodeficiency virus 1) (UniProt Q72547); test: Inhibition of RNA dependent DNA polymerase activity of HIV1 BH10 recombinant reverse transcriptase p66/p51 assessed as residual enzyme activity at 616 nM using variable enzyme levels by steady state kinetic assay relative to control

Compound	Activity (Escherichia coli) [%]	Ratio [1]	IC50 [2] [nM]	further results
CCCOCCCNC(=S)Nc1cc(F)ccc1F	47.5	0.6		
CCCOCCCNC(=S)Nc1cc(Cl)ccc1OC	50.8	3.2	320	
Cc1ccc(CCN2C(=O)CS[C@@H]2c2ccc(C)o2)cc1			> 20000	
S=C(NCc1ccco1)Nc1ccc(Cl)cc1			> 20000	
CCCOCCCNC(=S)Nc1ccc(C(=O)OC)cc1	2.6	0.2		
CCCCc1ccc(NC(=S)NCCCOCCC)cc1	74.2	2.4		
COc1ccccc1NC(=S)NCc1ccco1			> 20000	
S=C(NCc1ccco1)NC1CCCCC1			> 20000	
CCCOCCCNC(=S)Nc1ccc(Br)c(C)c1	14.4	0.6		
CCCOCCCNC(=S)Nc1cc(C)c(C)cc1C	64.4	2.9		
CCCOCCCNC(=S)Nc1cccc(OC)c1	98.7	3.2		
CCCOCCCNC(=S)Nc1cc(OC)ccc1OC			3000	
CCCOCCCNC(=S)Nc1ccc(Cl)c(C(F)(F)F)c1	2.2	0.5		
O=S(=O)(Nc1n[nH]cc1Br)c1cccc2nsnc12			370	Ratio CC50/IC50 [3]: >446; Activity [4]: Active; IC50 [5]: 3300 nM; IC50 [6]: 2800 nM; Activity [7]: inactive; IC50 [8]: 20 µM; inhibition [9]: 50%
CCOC(=O)CCCNC(=S)Nc1ccc(Cl)c(C(F)(F)F)c1			1600	
CCCOCCCNC(=S)Nc1cccc(C(=O)OCC)c1	56.6	1.2		
CCCOCCCNC(=S)Nc1cccc(C#N)c1	75.2	1.1		
CCCOCCCNC(=S)Nc1ccc(N(C)C)cc1	11.1	0.2		
CCCOCCCNC(=S)Nc1ccccc1OCC	87.1	5.4	430	
CCCOCCCNC(=S)Nc1ccc(Cl)cc1Cl	13.2	0.2		
COc1ccc(CCn2cc(NC(=O)CCc3ccoc3)cn2)cc1OC			> 20000	

Compound	Activity (Escherichia coli) [%]	Ratio [1]	IC50 [2] [nM]	further results
C=CCOc1nc(OCC=C)nc(OC[C@@H]2CN(C(=S)NCc3ccco3)CCO2)n1			> 20000	
S=C(NCc1ccco1)N1CCO[C@H](COc2cncc(Cl)c2)C1			> 20000	
C[C@H](NC(=S)Nc1ccc(Cl)cc1)c1ccccc1			4000	
CCCOCCCNC(=S)Nc1ccc(Br)cc1	48.4	1.7		
CCCOCCCNC(=S)Nc1ccc(F)cc1Br	47.6	1.2		
CC(C)(C)CNC(=O)Nc1cc(C(F)(F)F)cc(C(F)(F)F)c1			> 20000	
Cc1ccnc2c1NC(=O)c1cccnc1N2C1CC1 [NEVIRAPINE]	47.5			IC50 [10]: 50 nM; IC50 [11]: 24 nM; IC50 [12]: 40 nM; Activity [4]: Active; Activity [7]: inactive; Activity [13]: inactive; IC50 [14]: 14 nM
CCCOCCCNC(=S)Nc1cc(C)ccc1Cl	76.5	4.4	670	
CCCCc1ccc(NC(=S)NCCCOCCC)c(C)c1	4.5	0.2		
Cc1cc(NC(=S)NCCC2=CCCCC2)ccc1Br			230	
CCCOCCCNC(=S)Nc1ccccc1Cl	59.3	1.2		
Cc1ccc(NC(=S)N2CCc3c([nH]c4ccccc34)C2)c(Cl)c1			> 20000	
CCCOCCCNC(=S)Nc1ccc(Br)c(Cl)c1	1	0.2		
CCOC(=O)CCN(Cc1ccco1)C(=S)Nc1cccc(OC)c1			> 20000	
CCCOCCCNC(=S)Nc1ccc(C(C)(C)C)cc1	13.8	0.4		
CCCOCCCNC(=S)Nc1ccc(Cl)cc1C	47.5		2600	
CCCOCCCNC(=S)Nc1cc(OC)c(Cl)cc1OC	62.2	7.4	170	CC50 at 72 h [15]: 58 µM; Ratio CC50/IC50 [3]: 345; Ki [16]: 1800 nM; Activity [4]: Active; IC50 [5]: 940 nM; Ki [17]: 1100 nM; Activity [18]: 59%; IC50 [6]: 510 nM; Activity [7]: inactive; IC50 [8]: 70 µM; inhibition [9]: 50%
CCCOCCCNC(=S)Nc1cc(C)ccc1OC	71.7	4.3	890	
CCCOCCCNC(=S)Nc1cccc(Cl)c1C	10.8	0.4		
COc1cccc(CCNC(=S)Nc2ccc(Br)c(C)c2)c1OC			7700	
